Compound activity as filed in PubChem BioAssay.
Lipid droplet – hepatic lipid droplet formation modulation | AML12 mouse hepatocytes, oleate lipid droplets, BODIPY imaging | inhibition, % at 6.5 µM | 240,000 compounds, 0.4% hits | AID 1656;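 active = lipid droplet intensity inhibited by at least 50%, with more than 500 cells counted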
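Material – mouse AML12 hepatocyte cell line, fixed after treatment · Compound dosing – one dose, 6.5 µM compound · Times – compound with oleate, overnight · Measured by – Image-based BODIPY and DAPI two-channel analysis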
Platelet DG rel – platelet dense granule release activity; human platelet-rich plasma, SFLLRN dense granule ATP release, luminescence; inhibition, %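 (compounds screened at 7.5 µM in platelet-rich plasma)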; 300,000 compounds, 0.22% hits;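 active = mean replicate score, as percent of positive control, at or above 50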
STAT3 blocker – inhibitors of IL-6 induced STAT3 signaling. U3A cells, IL-6 STAT3-luciferase reporter, luminescence; host cell line lacks STAT1. inhibition, % at 5.5 µM. 190,000 compounds, 0.89% hits. AID 862;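 active = inhibition above the mean inhibition across all screened compounds plus 3 SD, cut at about 44% in these data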;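 also: 0% = DMSO only wells and 100% = 100 µM nifuroxazide control wells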
PPC-1+TRAIL kill – PPC-1 cancer cell killing with TRAIL present; PPC-1 cells + TRAIL, ATPLite viability luminescence; cell killing (% activity), % at 4 µM or 5 µM; 220,000 compounds, 0.41% hits;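 active = cell killing above 50% in the first pass at 4 µM, then a duplicate retest at 5 µM averaging 50% or more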;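 also: plate controls were cells with TRAIL plus DMSO for no effect and medium-only wells lacking cells for full effect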
TAG inh – reduces triacylglycerol accumulation in H9c2 cells; AID 651582; 230,000 compounds, 0.66% hits; inhibition, % at 12.5 µM; Nile Red lipid (TAG) fluorescence; cells loaded with 200 µM oleic acid;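 active = pattern-corrected inhibition of lipid staining of at least 50% with the nuclear-stain viability signal not falling by more than 50%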;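 also: 0% = DMSO wells and 100% = triacsin C control wells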
STAT1 blocker – STAT1 signaling inhibition | NIH 3T3 STAT1-luciferase reporter, IFN-gamma, luminescence | inhibition, % at 5.5 µM | 200,000 compounds, 0.35% hits | AID 920;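 active = inhibition above a set limit, the mean inhibition across all tested compounds plus 3 SD, cut at about 34% in these data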;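 also: 0% = IFN-gamma with DMSO and 100% = IFN-gamma with 300 µM nifuroxazide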
TAG conf – triacylglycerol accumulation inhibition, confirmation. shares compounds with TAG inh. H9c2 lipid accumulation, Nile Red fluorescence; cells loaded with 200 µM oleic acid. inhibition, % at 12.5 µM. 990 compounds, 71% hits. AID 651629;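 active = mean inhibition across replicates of 40% or more; inactive = mean inhibition below 40%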;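 also: plate controls were DMSO only wells for no effect and Triacsin C treated wells for full effect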
* = called active by the depositor; . = no result shown. Sampled rows, rich in hits. Any-hit rate of the full collection: about 1.5%.

SMILES	Lipid droplet	Platelet DG rel	STAT3 blocker	PPC-1+TRAIL kill	TAG inh	STAT1 blocker	TAG conf
COc1ccc(C)cc1NC(=O)Cc1csc(NC(=O)Nc2ccccc2OC)n1	.	.	.	.	17.2	.	.
Cc1nn(-c2cccc(Cl)c2)c2nc(-c3ccncc3)cc(C(=O)N3CCOCC3)c12	7.3	-5.6	4.0	13.1	52.6*	-6.7	52.5*
COc1ccc(CCNC(=O)CSC2=NS(=O)(=O)c3cc(F)ccc3N2)cc1OC	.	.	.	.	-16.6	.	.
COC(=O)C1=C(C)N(Cc2ccccc2)C(=NCC(C)C)N[C@H]1c1cccc(F)c1	.	.	.	.	92.5*	.	73.0*
c1ccc(CN2CCC(Nc3ncnc4sccc34)CC2)cc1	4.7	-0.8	41.3	7.5	-6.4	15.8	.
CCC(=O)N1CCC(C)(C(=O)Nc2ccc3c(c2)OCCO3)C1 (stereo unspecified)	.	.	.	.	5.6	.	.
CCCOc1ccc(F)cc1-c1cc(C(=O)NCc2ccccc2)[nH]n1	.	.	.	.	-3.6	.	.
NC1=NC[C@H](Cc2ccccc2)N1CCc1cc(C(F)(F)F)cc(C(F)(F)F)c1	2.9	-7.9	.	4.5	55.2*	.	46.0*
Clc1cccc(Nc2nc(-c3ccncc3)nc3ccccc23)c1	15.9	27.9	.	1.9	66.5*	.	51.8*
COc1ccc(/C=C(\C#N)C(=O)OCC(=O)Nc2ccc(-c3nc4ccc(C)cc4s3)cc2)cc1	-3.0	1.3	42.3	40.2	17.5	-15.2	.
Cc1cccc(Nc2nc(NCc3ccco3)nc(N3CCOCC3)n2)c1	16.9	4.9	24.6	-16.2	86.4*	-4.2	82.7*
CC(=O)Nc1ccc(S(=O)(=O)N2CCSc3ccccc32)cc1	.	.	.	.	33.9	.	.
CCO[C@H]1OC(C(=O)N2CCN(Cc3ccc4c(c3)OCO4)CC2)=C[C@@H](C)[C@@H]1CCCO	-30.5	2.1	.	24.1	2.1	14.7	.
COc1cc(-c2ccc3oc(-c4cccc(C)c4)c(C#CC4(O)CCCCC4)c3c2)cc(OC)c1OC	.	.	.	.	51.2*	.	53.4*
CC(C)CCN(C(=O)c1cc(=O)[nH]c2ccccc12)c1c(N)n(Cc2ccccc2)c(=O)[nH]c1=O	.	.	.	.	-1.6	.	.
COc1ccc(NC(=O)C2(C)CCN2Cc2ccc(OC)c3ccccc23)cc1OC (stereo unspecified)	.	.	.	.	0.3	.	.
C=C(C)c1cccc(C(C)(C)NC(=O)N2CCC(C(N)=O)CC2)c1	12.6	-2.5	6.4	1.6	58.7*	1.2	7.2
Cc1ccc(NC(=O)CSc2nc3ccc(Nc4nc(N5CCOCC5)nc(N5CCOCC5)n4)cc3s2)cc1	38.9	.	.	.	83.6*	.	85.7*
COCCNC(=O)c1cc2c(-c3ccc(Cl)cc3)nn(C)c2s1	.	2.2	-51.8	5.3	52.0*	-7.1	44.8*
COc1ccc(CNC(=O)Nc2nc(C(N)Cc3ccc(Cl)cc3)cs2)cc1 (stereo unspecified)	.	.	.	.	50.2*	.	58.6*
C(=N/n1c2ccccc2c2ccccc21)/c1ccco1	-0.9	14.5	10.4	1.0	-9.4	14.8	.
